The source of these data is ChEMBL document CHEMBL3797083, “A New Series of Orally Bioavailable Chemokine Receptor 9 (CCR9) Antagonists; Possible Agents for the Treatment of Inflammatory Bowel Disease” (J Med Chem, 2016).

A short description of data set [1]: Absolute bioavailability in mouse at 1 mg/kg, iv 10 mg/kg, po. The data set is classed as ADME, organism-based. The following applies: in vivo.
A short description of data set [2]: Metabolic stability of compound in mouse liver microsomes assessed as remaining compound at 37 deg C. The data set is classed as ADME. (In general: Liver microsomes are a subcellular fraction often used to study metabolism.)
Data set [3] has as its system Liver microsome. Kind of data set: Metabolic stability of compound in human liver microsomes assessed as remaining compound at 37 deg C. Type of data set: ADME. The essentials:
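Test compound incubated with human liver microsomes at 37 °C. Loss of parent compound was followed over a 30 min period, and the percentage remaining is reported as the mean of 3 replicates.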

The nature of data set [4]: Solubility of compound at pH 7.4 buffer. Type of data set: physicochemical. The essentials: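 Solubility was measured at pH 7.4. Each value is the mean of three replicates.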
A short description of data set [5]: AUC in mouse at 10 mg/kg, po. The data set is classed as ADME, organism-based. The following applies: in vivo.
The nature of data set [6]: Clearance in mouse at 1 mg/kg, iv. Type of data set: ADME, organism-based. The following applies: in vivo.
A short description of data set [7]: Elimination half life in mouse at 1 mg/kg, iv. The data set is classed as ADME, organism-based. The following applies: in vivo, read-out: beta t1/2 (converted).
Data set [8] has as its system Mus musculus. The data set is described as follows: Anticolitis activity in DSS-induced chronic colitis C57BL/6 mouse model assessed as reduction in disease activity index at 30 mg/kg, po bid for 30 days. The data set is classed as functional, organism-based.
Data set [9] has as its system Mus musculus. The data set is described as follows: Anticolitis activity in DSS-induced acute colitis C57BL/6 mouse model assessed as reduction in disease activity index at 30 mg/kg, sc bid for 10 days. Type of data set: functional. The following applies: C57BL/6, sc, 240 h.
In data set [10] the test system is Mus musculus. The data set is described as follows: Anticolitis activity in DSS-induced acute colitis C57BL/6 mouse model assessed as reduction in disease activity index at 10 mg/kg, po bid for 10 days. The data set is classed as functional. The following applies: C57BL/6, po, 240 h.
In data set [11] the test system is Mus musculus. The data set is described as follows: Anticolitis activity in DSS-induced acute colitis C57BL/6 mouse model assessed as reduction in disease activity index at 30 mg/kg, po bid for 10 days. Type of data set: functional. The following applies: C57BL/6, po, 240 h.
The subject of data set [12] is Mus musculus. The data set is described as follows: Anticolitis activity in DSS-induced acute colitis C57BL/6 mouse model assessed as reduction in disease activity index at 100 mg/kg, po bid for 10 days. The data set is classed as functional. The following applies: C57BL/6, po, 240 h.
Data set [13] has as its target T1, C-C chemokine receptor type 9 (Homo sapiens, UniProt P51686).
T1 sequence (P51686 whole entry): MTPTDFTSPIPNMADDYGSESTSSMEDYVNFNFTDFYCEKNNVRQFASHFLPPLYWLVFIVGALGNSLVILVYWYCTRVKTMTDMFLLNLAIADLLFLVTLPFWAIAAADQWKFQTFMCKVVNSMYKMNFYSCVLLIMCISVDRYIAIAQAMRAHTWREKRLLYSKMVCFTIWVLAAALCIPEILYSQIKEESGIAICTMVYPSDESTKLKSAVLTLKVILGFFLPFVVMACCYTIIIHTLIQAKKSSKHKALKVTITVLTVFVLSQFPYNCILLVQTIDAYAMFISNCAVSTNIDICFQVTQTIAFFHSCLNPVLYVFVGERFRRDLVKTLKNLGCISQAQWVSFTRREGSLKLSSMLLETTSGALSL
Kind of data set: Antagonist activity at CCR9 receptor in human MOLT4 cells assessed as inhibition of CCL25-induced increase in intracellular calcium level preincubated for 1 hr followed CCL25 addition by FLIPR assay. Type of data set: functional, cell-based, MOLT-4.

Data set [14] concerns Mus musculus. Kind of data set: Anticolitis activity in DSS-induced acute colitis C57BL/6 mouse model assessed as reduction in disease activity index at 3 mg/kg, po bid for 10 days. The data set is classed as functional. The following applies: C57BL/6, po, 240 h.
For data set [15], the system named is Mus musculus. The data set is described as follows: Anticolitis activity in DSS-induced acute colitis C57BL/6 mouse model assessed as reduction in disease activity index at 50 mg/kg, sc bid for 10 days. The data set is classed as functional. Also on record: scale not given: the % may be the effect or the level left.

Structures are written as SMILES. Converted amounts (≈) assume the structure as drawn. The source made the active and inactive calls. No cut-off for these calls is given here.

As to `Cc1ncccc1N1C(=O)c2c(Cl)ccc(NS(=O)(=O)c3ccc(C(C)(C)C)cc3)c2C1=O`, the bioavailability in [1] stood at 73%. Moreover, the values for the Stability in [2] and in data set [3] were 62% and 89%, respectively. Moreover, the solubility in data set [4] stood at 81 µM (≈ 39.2 µg/mL). In addition, the AUC in data set [5] was found to be 46800 ng·h/mL. Further, the clearance in data set [6] turned out to be 2.6 mL/min/kg. The half-life in data set [7] was 3.26 h.

Consider `CC(C)(C)c1ccc(S(=O)(=O)Nc2ccc(Cl)c3c2C(=O)N(Cc2ccc[n+]([O-])c2)C3=O)cc1`, for which the result in [8] was Active. In data set [1], this compound came in with a bioavailability of 33%. For the same compound, the results for the Stability in data set [2] and in [3] were 8% and 15%, respectively. Besides, the inhibition in vivo at 30 mg/kg in [9] came to 24%; in data set [11], 31%. In [4], this compound displayed a solubility of 126 µM (≈ 63 µg/mL). In addition, the AUC in data set [5] stood at 13900 ng·h/mL. In addition, the inhibition in vivo at 10 mg/kg in data set [10] was 21%. Further, the clearance in data set [6] amounted to 3.92 mL/min/kg. Also, in data set [7], the half-life was 0.62 h. Also, the inhibition in vivo at 100 mg/kg in [12] is 58%.

The compound `Cc1cccc(N2C(=O)c3c(Cl)ccc(NS(=O)(=O)c4ccc(C(C)(C)C)cc4)c3C2=O)n1` displayed a bioavailability in [1] of 95%. Further, the values for the Stability in [2] and in data set [3] were 42% and 61%, respectively. Further, in data set [4], the solubility turned out to be 27 µM (≈ 13.1 µg/mL). This compound had an AUC in data set [5] of 67900 ng·h/mL. In data set [6], the clearance turned out to be 2.34 mL/min/kg. For the same compound, in [7], the half-life is 1.32 h.

On to `COc1ncccc1N1C(=O)c2c(Cl)ccc(NS(=O)(=O)c3ccc(C(C)(C)C)cc3)c2C1=O`, for which the bioavailability in [1] was determined as 25%. For the same compound, the Stability in data set [2] is listed as 64%; in [3] it was 67%. In data set [13], the Ki turned out to be 3 nM. Further, the solubility in [4] was 26 µM (≈ 13 µg/mL). Moreover, the AUC in [5] stood at 24000 ng·h/mL. Further, in data set [6], the clearance worked out at 1.73 mL/min/kg. For the same compound, in data set [7], the half-life is 5.37 h.

Take `Cc1c(N2C(=O)c3c(Cl)ccc(NS(=O)(=O)c4ccc(C(C)(C)C)cc4)c3C2=O)ccc[n+]1[O-]`: the outcome in [8] was Active. Moreover, in data set [1], the bioavailability was found to be 48%. The Stability is 76% in data set [2] and 71% in [3]. In data set [4], the concentration in solution (solubility) came to 114 µM (≈ 57 µg/mL). This compound registered an AUC in data set [5] of 16200 ng·h/mL. In addition, in data set [10], the inhibition in vivo at 10 mg/kg was found to be 27%. In [6], this compound gave a clearance of 4.69 mL/min/kg. In addition, the half-life in data set [7] is 1.28 h. For the same compound, the inhibition in vivo at 30 mg/kg in [11] turned out to be 51%. The inhibition in vivo at 100 mg/kg in [12] was 86%. Further, the inhibition in vivo at 3 mg/kg in [14] stood at 41%.

`CC(C)(C)c1ccc(S(=O)(=O)Nc2ccc(Cl)c3c2C(=O)N(c2ccc(F)nc2)C3=O)cc1`: in data set [13], the Ki worked out at 19 nM.

`CC(C)(C)c1ccc(S(=O)(=O)Nc2cccc3c2C(=O)N(Cc2cccnc2)C3=O)cc1`: in data set [13], the Ki is 618 nM.

Regarding `CC(C)(C)c1ccc(S(=O)(=O)Nc2ccc(Cl)c3c2C(=O)N(Cc2cccc[n+]2[O-])C3=O)cc1`, the outcome in data set [8] was Active. Moreover, in [1], the bioavailability turned out to be 56%. Moreover, the Stability is given as 79% in data set [2] and 81% in [3]. Further, the solubility in [4] turned out to be 69 µM (≈ 34.5 µg/mL). In data set [5], this compound showed an AUC of 36000 ng·h/mL. In addition, the inhibition in vivo at 10 mg/kg in data set [10] was determined as 32%. Further, the clearance in [6] came out at 2.57 mL/min/kg. The half-life in [7] was 1.05 h. In data set [11], the inhibition in vivo at 30 mg/kg was 33%. In [12], the inhibition in vivo at 100 mg/kg turned out to be 51%.

In data set [1], `CC(C)(C)c1ccc(S(=O)(=O)Nc2ccc(Cl)cc2C(=O)c2cc[n+]([O-])cc2)cc1` [VERCIRNON] returned a bioavailability of 22%. The Stability came to 9% in data set [2] and 73% in [3]. Moreover, the Activity in [15] stood at 17%. The compound also returned a solubility in data set [4] of 6 µM (≈ 2.67 µg/mL). For the same compound, the AUC in data set [5] worked out at 340 ng·h/mL. In addition, the clearance in data set [6] is 103 mL/min/kg. Also, the half-life in data set [7] is 0.16 h.

Turning to `COc1ccncc1N1C(=O)c2c(Cl)ccc(NS(=O)(=O)c3ccc(C(C)(C)C)cc3)c2C1=O`, the bioavailability in [1] amounted to 100%. Further, the values for the Stability in data set [2] and in [3] were 60% and 81%, respectively. Moreover, the solubility in data set [4] was found to be 10 µM (≈ 5 µg/mL). The AUC in data set [5] is 35600 ng·h/mL. In [6], the clearance was 6.86 mL/min/kg. Besides, the half-life in [7] was 1.03 h.

What is called bioavailability is the share of a dose that reaches the circulation, judged against a reference dose that is usually intravenous. A word on the solubility: it is how much of the substance goes into solution per volume. In general, AUC refers to concentration integrated over time. As usually defined, the clearance is the volume of plasma or blood freed of the substance per unit of time. Broadly, the inhibition in vivo is the percentage by which the read-out fell short of the control. The term Ki denotes the equilibrium dissociation constant of an inhibitor or competing ligand from its target.
